tolC growth inh = growth inhibitors of E. coli tolC mutant, primary screen, strain BW25113 ΔtolC::kan, 384-well; OD615; growth inhibition, % at 10 µM (by protocol); hit rate 2.2% among 65,000; AID 573, 2007;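 active means growth inhibition at or above a cutoff equal to the mean over every tested compound plus 3 SD, cut at about 60% in these data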;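 further: growth measured after 20 h incubation at 37 °C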
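Test system: E. coli BW25113 ΔtolC::kan bacteria | Medium: Kanamycin-containing LB broth (50 µg/mL) | Dosing: One dose of 10 µM final | Times: 20 h incubation with compound, 37 °C | Detection: Optical density read at 615 nm | Read-out basis: Percent growth inhibition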
Ecoli WT expand = growth inhibitors of wild-type E. coli, primary screen, strain BW25113, expanded library, OD600. OD600 absorbance. growth inhibition, % at 100 µM. hit rate 0.15% among 98,000;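 active means growth inhibition above about 50% at one test dose, limit read from the data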;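 further: growth measured after 20 h incubation at 37 °C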
PostGolgi ctrl = growth inhibition of yeast control strain, primary screen, counter-screen for post-Golgi transport modulator project. efflux-deficient yeast background strain, growth absorbance A615, 16 h. inhibition, % at 10 µM. hit rate 5% among 98,000
Her2 expr inh = inhibitors of Her2 protein expression, primary screen, SKBR-3 cells, AlphaScreen, 66K library; SKBR-3 HER2 protein level, 18-24 h; active compounds read low; HER2 level % of control, % at 10 µM; hit rate 0.69% among 65,000; AID 645, 2007;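 active means HER2 level under 5% of the carrier-only control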;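 further: lower value means stronger loss of Her2 protein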
PostGolgi yeast = phenotypic screen on post-Golgi transport, primary screen; post-Golgi transport phenotypic cell assay; inhibition, % at 10 µM; hit rate 0.9% among 98,000;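 further: yeast cells grown in 1536-well plates; yeast grown about 18 h at 30C before absorbance read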
Of the large screens only hits and unclear results are named; the others gave an inactive call. Hits are enriched below; roughly 6.6% of the tested compounds scored in any of these assays. Unless noted, no stated cut-off is given here; in the data, active means inhibition above about 30%; inactive means the rest.

Cc1ccc(NC(=O)CCc2c(C)nc3ncnn3c2C)nc1	none
CCOCCCNC(=O)c1cn(C)c2ccc(S(=O)(=O)N(C)C3CCCCC3)cc2c1=O	none
Cc1oc(-c2nc3ccccc3n2C)cc1C(=O)c1ccccc1	PostGolgi ctrl 34
Cc1c(CCO)c(=O)n(-c2ccccc2)n1S(=O)(=O)c1c(Cl)cc(Cl)cc1Cl	none (no result: tolC growth inh, Her2 expr inh)
O=C(NCCC1=CCCCC1)C(=O)NCc1ccccc1Cl	PostGolgi ctrl 34 (no result: tolC growth inh, Her2 expr inh)
CC(NS(=O)(=O)c1ccccc1)C(N)=O (configuration not stated)	none
Cc1cc(Cl)ccc1Oc1ncc(-c2ccc(Cl)cc2)cn1	none (no result: tolC growth inh, Her2 expr inh)
O=C(CN1C(=O)NC2(CCCC2)C1=O)Nc1ccccc1F	none (no result: tolC growth inh, Her2 expr inh)
Cc1ccc(OCCN2CCN(C(=O)CCC(=O)Nc3nnc(C(C)C)s3)CC2)cc1	PostGolgi ctrl 39.9
CCOCCCNC(=S)N1C2CCC1CC(NC(=O)NC13CC4CC(CC(C4)C1)C3)C2 (configuration not stated)	none (no result: tolC growth inh, Her2 expr inh)
O=C1Nc2ccccc2C12OCC(COc1ccc(Cl)cc1)O2 (configuration not stated)	tolC growth inh 93
CC(C(=O)N(C1CC1)C1(C(=O)Nc2ccccc2)CCCC1)N1C(=O)c2ccccc2C1=O (configuration not stated)	PostGolgi ctrl 45.0
FC(F)(F)c1nc(-c2ccncc2)ncc1-c1nnnn1-c1ccccc1	none (no result: tolC growth inh, Her2 expr inh)
COc1ccc(-c2[nH]ncc2Oc2ccccc2OC)c(O)c1	tolC growth inh 99
CC(C)Cn1c(-c2cccs2)nc2nc3ccccc3nc21	PostGolgi ctrl 38
O=C(Nc1ccc(N2CCN(C(=O)c3ccco3)CC2)c(Cl)c1)c1cccs1	tolC growth inh 71
COc1ccc(-c2nc3ccccc3n2Cc2ccccc2)cc1	PostGolgi ctrl 55 (no result: tolC growth inh, Her2 expr inh)
Cn1nc(C(F)(F)F)cc1C(=O)NC1CCCCCC1	none (no result: tolC growth inh, Her2 expr inh)
CCOC(=O)N1CCC(N2C(=O)c3ccccc3C2Nc2c(C)cccc2C)CC1 (configuration not stated)	none (no result: tolC growth inh, Her2 expr inh)
Cc1ccc(-c2cc(C(=O)N/N=C/c3c(C)nn(C)c3C)c3ccccc3n2)c(C)c1	none (no result: tolC growth inh, Her2 expr inh)
Nc1ccc(C(=O)c2ccccc2C(=O)O)cc1Cl	none
Cn1c(=O)c2c(nc(OCc3cccnc3)n2Cc2c(F)cccc2Cl)n(C)c1=O	PostGolgi ctrl 30.4
C=CCSc1nc2c(c(=N)n1CC=C)C1CCCC1S2 (configuration not stated)	tolC growth inh 96
Cc1[nH]nc(-c2ccc(O)cc2O)c1-c1ccc(Cl)cc1	tolC growth inh 100, PostGolgi ctrl 85
CC1=CC(C)(C)n2c(O)c(C3=NC(=S)NC3=O)c3cc(OC(=O)c4cccc5ccccc45)cc1c32	none (no result: tolC growth inh, Her2 expr inh)
CCCCNC(=O)CN(C1CCCCC1)S(C)(=O)=O	none
C=CCc1ccc(OCCCOc2ccc(C)cc2OC)c(OC)c1	none (no result: tolC growth inh, Her2 expr inh)
C=CCn1c(N)c(C(=O)NCCC2=CCCCC2)sc1=S	none
Cc1n[nH]c(C)c1C(=O)CC1(O)C(=O)N(Cc2ccccc2)c2ccc(Br)cc21 (configuration not stated)	PostGolgi ctrl 30.4 (no result: tolC growth inh, Her2 expr inh)
COc1cc(NC(=O)c2cc3c(=O)n(C)c4ccccc4c3n2C)cc(OC)c1OC	none
COCCn1cnc2c(c1=O)c1nc3ccccc3nc1n2/N=C/c1cccc(OC)c1OC	Her2 expr inh -0.7 (no result: Ecoli WT expand, PostGolgi ctrl, PostGolgi yeast)
O=c1c2ccccc2ncn1CCCSc1ccc(Cl)cc1	PostGolgi ctrl 42 (no result: tolC growth inh, Her2 expr inh)
N#Cc1ccc(-c2ccco2)nc1SCc1ccccc1	Her2 expr inh -0.7
COc1ccc(C2(CN(C(C)=O)C(C)=O)CCCC2)cc1OC	PostGolgi ctrl 39
CCOC(=O)Nc1ccc(S(=O)(=O)Nc2cc(C)nc(C)n2)cc1	none (no result: tolC growth inh, Her2 expr inh)
c1ccc2c(c1)CCN(c1ncnc3c1[nH]c1ccccc13)C2	none
CCOC(=O)c1c(C)oc2c1cc(O)c1ccccc12	PostGolgi ctrl 39
O=C(c1ccc2ccccc2c1)N1CCN(c2ccc(C(F)(F)F)cn2)CC1	none (no result: tolC growth inh, Her2 expr inh)
CC12CC(NC(=O)N1c1cccc(C(=O)NCc3ccccc3)c1)c1ccccc1O2 (configuration not stated)	none (no result: tolC growth inh, Her2 expr inh)

Source: PubChem (SRMLSC)
